Test [1] deals with T1, Fatty-acid amide hydrolase 1 (Rattus norvegicus, UniProt P97612).
T1 sequence (P97612 whole entry): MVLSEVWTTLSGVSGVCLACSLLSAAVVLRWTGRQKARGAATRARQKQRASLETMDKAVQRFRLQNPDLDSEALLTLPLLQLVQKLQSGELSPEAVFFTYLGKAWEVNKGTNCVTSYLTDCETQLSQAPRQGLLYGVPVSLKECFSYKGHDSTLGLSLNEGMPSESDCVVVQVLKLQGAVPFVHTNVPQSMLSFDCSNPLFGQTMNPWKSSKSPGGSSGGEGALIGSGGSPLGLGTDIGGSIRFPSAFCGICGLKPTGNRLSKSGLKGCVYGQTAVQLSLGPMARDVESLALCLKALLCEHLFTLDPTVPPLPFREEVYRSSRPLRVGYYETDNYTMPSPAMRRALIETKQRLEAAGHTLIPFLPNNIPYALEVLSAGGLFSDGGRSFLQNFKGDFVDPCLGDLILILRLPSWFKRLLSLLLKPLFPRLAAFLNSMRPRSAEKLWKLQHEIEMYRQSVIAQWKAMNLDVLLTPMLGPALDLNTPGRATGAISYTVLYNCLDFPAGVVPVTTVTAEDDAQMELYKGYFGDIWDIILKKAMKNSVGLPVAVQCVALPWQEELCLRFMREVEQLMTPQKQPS
As to the kind of experiment: Inhibition of rat brain FAAH assessed as inhibition of [14C]anandamide hydrolysis. The method in brief: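 Rat brain membranes incubated with [14C]anandamide (6 µM) and increasing compound concentrations in 50 mM Tris–HCl, pH 9, for 30 min at 37 °C. Mixture extracted with 2 volumes CHCl3/CH3OH (2:1). [14C]ethanolamine in the aqueous phase counted by scintillation. IC50 is the mean of n = 3 experiments.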

A further test has as its target Cannabinoid receptor 2 (Homo sapiens, UniProt P34972). Description: Displacement of [3H]CP-55940 from human CB2 receptor expressed in HEK cells. In kind it is cell-based, HEK293. The essentials: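 Preliminary screen at 5, 10 and 25 µM, then a complete displacement curve if binding fell by >50% at 10 µM. IC50 converted to Ki using Cheng–Prusoff. Mean of 3 separate experiments.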
A general note: Displacement assays read how much labelled ligand stays bound in the presence of the test substance.

Test [2] deals with T2, Cannabinoid receptor 1 (Homo sapiens, UniProt P21554). Description: (§1) Displacement of [3H]CP-55940 from human CB1 receptor expressed in HEK cells. In kind it is cell-based, HEK293. The method in brief: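 Membranes from HEK cells transfected with human CB1. Screen at 5, 10 and 25 µM, then full dose–response for compounds displacing >50% at 10 µM. […] Ki derived from IC50 by Cheng–Prusoff. Means of n = 3 separate experiments.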
T2 sequence (P21554 whole entry): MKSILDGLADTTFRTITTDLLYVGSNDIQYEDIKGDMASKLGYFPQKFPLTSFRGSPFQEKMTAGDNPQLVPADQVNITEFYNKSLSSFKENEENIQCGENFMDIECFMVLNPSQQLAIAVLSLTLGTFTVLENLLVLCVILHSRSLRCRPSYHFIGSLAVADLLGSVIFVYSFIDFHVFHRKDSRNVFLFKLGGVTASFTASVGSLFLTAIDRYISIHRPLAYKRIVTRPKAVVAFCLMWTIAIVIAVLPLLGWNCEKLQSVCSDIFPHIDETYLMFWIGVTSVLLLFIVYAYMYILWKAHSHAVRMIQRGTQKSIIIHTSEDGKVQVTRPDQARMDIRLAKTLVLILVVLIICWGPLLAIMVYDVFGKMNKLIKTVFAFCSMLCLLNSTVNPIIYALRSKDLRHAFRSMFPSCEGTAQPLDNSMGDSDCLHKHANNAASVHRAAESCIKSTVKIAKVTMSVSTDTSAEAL

Test [3] deals with T2, Cannabinoid receptor 1. The description is as §1. In kind it is cell-based, HEK293. The source holds these as a separate data set.
Test [4] addresses Cannabinoid receptor (Homo sapiens) (UniProt P34972+P21554). As to the kind of experiment: Selectivity for human CB1 receptor over human CB2 receptor. In kind it is protein assay.

Structures are written as SMILES.

Chain of Cannabinoid receptor 2 (P34972 whole entry): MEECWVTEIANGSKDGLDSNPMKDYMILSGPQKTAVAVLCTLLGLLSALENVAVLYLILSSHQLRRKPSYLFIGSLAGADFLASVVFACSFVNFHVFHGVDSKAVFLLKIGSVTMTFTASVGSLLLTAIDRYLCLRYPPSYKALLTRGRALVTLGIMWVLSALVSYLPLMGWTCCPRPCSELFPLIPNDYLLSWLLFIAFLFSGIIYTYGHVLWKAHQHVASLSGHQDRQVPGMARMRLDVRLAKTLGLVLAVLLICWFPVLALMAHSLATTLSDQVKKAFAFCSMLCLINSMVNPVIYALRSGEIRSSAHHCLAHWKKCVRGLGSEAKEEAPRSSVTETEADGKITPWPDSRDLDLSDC
Chain of Cannabinoid receptor (Homo sapiens) (P21554 whole entry, looked up): as the sequence (P21554 whole entry) above
Chain of Cannabinoid receptor (Homo sapiens) (P34972 whole entry, looked up): as the sequence (P34972 whole entry) above

A word on the IC50: it is the concentration at which inhibition is half-maximal. What is called Ki is the dissociation constant of the complex between target and ligand, obtained from inhibition or displacement. Higher therefore signals weaker binding. On to `CCCCCCc1ccc(OCCCCCCCCCCC(=O)NCC2CC2)cc1O`, for which the figures for the IC50 (in test [1]; on Cannabinoid receptor 1 [2]) were more than 50 µM and more than 10 µM, respectively. The same molecule yielded an inhibitory constant (Ki) at Cannabinoid receptor 2 of 2.9 µM.

With `CCCCCCc1ccc(OCCCCCCCC(=O)NCCO)cc1O`, the values for the Ki on Cannabinoid receptor 1 [3] and on Cannabinoid receptor 2 were 0.19 µM and 2.4 µM, respectively. Besides, in test [1], the IC50 turned out to be 50 µM. In addition, the Ratio Ki in test [4] came to 0.08.

Regarding `CCCCCCc1ccc(OCCCCCCCCCCC(=O)NCc2ccc(OC)c(O)c2)cc1O`, the IC50 in test [1] was more than 50 µM; on Cannabinoid receptor 2, more than 10 µM; at Cannabinoid receptor 1 [2] it was more than 10 µM. The Ratio Ki in test [4] was 1.3.

In the case of `CCCCCc1cc(O)cc(OCCCCCCCCCCCC(=O)NCCO)c1`, the inhibitory constant (Ki) was determined as 0.06 µM at Cannabinoid receptor 1 [3] and 0.039 µM on Cannabinoid receptor 2. Moreover, the IC50 in test [1] was more than 50 µM. For the same molecule, the Ratio Ki in test [4] came to 1.5.

Regarding `CCCCCCc1ccc(OCCCCCCCCCCCC(=O)NC2CC2)cc1O`, the figures for the IC50 (in test [1]; on Cannabinoid receptor 1 [2]) were more than 50 µM and more than 10 µM, respectively. This molecule displayed a Ki on Cannabinoid receptor 2 of 3.94 µM.

`CCCCCCc1ccc(OCCCCCCCC(=O)NC2CC2)cc1O`: the values for the Ki at Cannabinoid receptor 1 [3] and at Cannabinoid receptor 2 were 0.056 µM and 0.28 µM, respectively. For the same molecule, the IC50 in test [1] was more than 50 µM. Further, the Ratio Ki in test [4] was determined as 0.2.

For the molecule `CCCCCc1cc(O)cc(OCCCCCCCCCCC(=O)NCCc2ccc(O)c(O)c2)c1`, the Ki on Cannabinoid receptor 1 [3] was found to be 0.56 µM. At Cannabinoid receptor 2, this molecule showed an IC50 of more than 10 µM.

As to `CCCCCc1cc(O)cc(OCCCCCCCCCCCC(=O)NC2CC2)c1`, the values for the Ki at Cannabinoid receptor 1 [3] and at Cannabinoid receptor 2 were 0.75 µM and 0.31 µM, respectively. Besides, the IC50 in test [1] is 50 µM. Moreover, in test [4], the Ratio Ki came to 2.4.

In the case of `CCCCCc1cc(O)cc(OCCCCCCCCCCC(=O)NCC2CC2)c1`, the values for the Ki on Cannabinoid receptor 1 [3] and on Cannabinoid receptor 2 were 0.51 µM and 0.08 µM, respectively. In addition, in test [1], the IC50 was more than 50 µM. Moreover, the Ratio Ki in test [4] was determined as 6.4.

With `CCCCCc1cc(O)cc(OCCCCCCCC(=O)NC2CC2)c1`, the Ki at Cannabinoid receptor 1 [3] is 0.016 µM; on Cannabinoid receptor 2, 0.039 µM. The IC50 in test [1] was more than 50 µM. Besides, the Ratio Ki in test [4] was 0.33.

For `CCCCCCc1c(O)cccc1OCCCCCCCC(=O)NCCO`, the Ki was 0.26 µM on Cannabinoid receptor 1 [3] and 3.94 µM at Cannabinoid receptor 2. The IC50 in test [1] is 25 µM. For the same molecule, the Ratio Ki in test [4] came to 0.07.

`CCCCCc1cc(O)cc(OCCCCCCCCCCC(=O)NCc2ccc(OC)c(O)c2)c1`: the Ki stood at 2.1 µM at Cannabinoid receptor 1 [3] and 1.65 µM on Cannabinoid receptor 2. The IC50 in test [1] was 10 µM. In test [4], the Ratio Ki amounted to 1.3.

In the case of `CCCCCCc1ccc(OCCCCCCCCCCC(=O)NCCc2ccc(O)c(O)c2)cc1O`, the IC50 at Cannabinoid receptor 2 and at Cannabinoid receptor 1 [2] was more than 10 µM throughout.

`CCCCCCc1ccc(OCCCCCCCCCCCC(=O)NCCO)cc1O`: the IC50 in test [1] is 10 µM; on Cannabinoid receptor 2, more than 10 µM; on Cannabinoid receptor 1 [2] it was more than 10 µM.

Consider `CCCCCc1cc(O)cc(OCCCCCCCC(=O)NCCO)c1`, for which the inhibition constant Ki is 0.13 µM at Cannabinoid receptor 1 [3] and 0.39 µM at Cannabinoid receptor 2. For the same molecule, the 50% inhibitory concentration (IC50) in test [1] is more than 50 µM.

With `CCCCCCc1c(O)cccc1OCCCCCCCCCCC(=O)NCc1ccc(OC)c(O)c1`, the Ki was found to be 2.82 µM on Cannabinoid receptor 1 [3] and 2.1 µM at Cannabinoid receptor 2. Further, the 50% inhibitory concentration (IC50) in test [1] stood at 50 µM.

As for `CCCCCCc1c(O)cccc1OCCCCCCCC(=O)NC1CC1`, the Ki turned out to be 0.31 µM at Cannabinoid receptor 1 [3] and 1.8 µM on Cannabinoid receptor 2. Besides, in test [1], the 50% inhibitory concentration (IC50) is 50 µM. In test [4], the Ratio Ki was 0.17.

The record behind these values is ChEMBL document CHEMBL1143734, “Design, synthesis, binding, and molecular modeling studies of new potent ligands of cannabinoid receptors” (Bioorg Med Chem, 2007).
